Test results published in ChEMBL document CHEMBL1157812, “Mechanism-based inhibitors of the aspartyl protease plasmepsin II as potential antimalarial agents” (J Med Chem, 2010).
Active and inactive are the calls of the source. The rule behind the calls is not given here.

Key:
[1] = Selectivity ratio of Ki for human cathepsin D to Ki for Plasmodium falciparum plasmepsin-2
[2] = test system: Plasmodium falciparum; experiment: Antiplasmodial activity against Plasmodium falciparum 3D7 trophozoites infected in human erythrocytes assessed as [3H]hypoxanthine incorporation into nucleic acid after 30 hrs by beta-scintillation counting; assay type: functional, organism-based
[3] = target: T1, Plasmepsin II (Plasmodium falciparum, UniProt P46925); experiment: Inhibition of Plasmodium falciparum plasmepsin-2
[4] = test system: CHO; experiment: Cytotoxicity against CHO cells at 250 ug/mL after 24 hrs by MTS assay; assay type: cell-based, Cricetulus griseus; conditions: chinese hamster
[5] = target: T1, Plasmepsin II; experiment: Competitive inhibition of Plasmodium falciparum plasmepsin-2 expressed in Escherichia coli BL21 (DE3) after 30 min by FRET assay
How it was run: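 Recombinant mature Plm II from inclusion bodies, refolded and activated in 0.1 M sodium citrate pH 4.7, stored in 20 mM Tris-HCl pH 8.5 with 0.25 M NaCl. FRET assay in NaOAc buffer pH 5.0 using 2.5 nM enzyme and 1 μM DABCYL-Glu-Arg-Nle-Phe-Leu-Ser-Phe-Pro-EDANS substrate. Inhibitor, enzyme and substrate incubated 30 min at 37 C; EDANS fluorescence read at excitation 336 nm.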

[6] = Selectivity ratio of IC50 for human cathepsin D to IC50 for Plasmodium falciparum plasmepsin-2 expressed in Escherichia coli BL21 (DE3)
[7] = test system: CHO; experiment: Cytotoxicity against CHO cells at 10 uM after 24 hrs by MTS assay; assay type: cell-based, Cricetulus griseus; conditions: chinese hamster
[8] = target: Plasmepsin II (Plasmodium falciparum) (UniProt P46925); experiment: Irreversible inhibition of Plasmodium falciparum plasmepsin-2 expressed in Escherichia coli BL21 (DE3) at 1 uM measured after overnight dialysis by spun column chromatography
[9] = target: T1, Plasmepsin II; experiment: Inhibition of Plasmodium falciparum plasmepsin-2 expressed in Escherichia coli BL21 (DE3) after 40 min by Kitz-Wilson plot analysis
[10] = target: Plasmepsin II (Plasmodium falciparum) (UniProt P46925); experiment: Inhibition of Plasmodium falciparum plasmepsin-2 expressed in Escherichia coli BL21 (DE3) at 1 uM after 30 min by FRET assay
[11] = target: Cathepsin D (Homo sapiens, UniProt P07339); experiment: Inhibition of human cathepsin D after 30 mins by FRET assay
[12] = test system: CHO; experiment: Cytotoxicity against CHO cells at 100 ug/mL after 24 hrs by MTS assay; assay type: cell-based, Cricetulus griseus; conditions: chinese hamster
[13] = target: Plasmepsin II (Plasmodium falciparum) (UniProt P46925); experiment: Inhibition of Plasmodium falciparum plasmepsin-2 expressed in Escherichia coli BL21 (DE3) at 1 uM after 1 to 2 hrs
[14] = target: Plasmepsin II (Plasmodium falciparum) (UniProt P46925); experiment: Inhibition of Plasmodium falciparum plasmepsin-2 expressed in Escherichia coli BL21 (DE3) at compound to substrate ratio of 1:1 to 1: 5 after 2 hrs by FRET assay
[15] = target: Plasmepsin II (Plasmodium falciparum) (UniProt P46925); experiment: Inhibition of Plasmodium falciparum plasmepsin-2 expressed in Escherichia coli BL21 (DE3) assessed as residual activity at 1 uM measured after overnight dialysis by spun column chromatography
[16] = test system: Plasmodium falciparum; experiment: Antiplasmodial activity against Plasmodium falciparum infected in human erythrocytes assessed as inhibition of parasite growth; assay type: functional; conditions: read-out: ED50 (the source's name)
[17] = Selectivity ratio of Ki for human cathepsin D to Ki for Plasmodium falciparum recombinant plasmepsin-2
[18] = test system: Plasmodium falciparum; experiment: Antiplasmodial activity against Plasmodium falciparum assessed as inhibition of parasite growth at 20 uM; assay type: functional

Plasmepsin II (Plasmodium falciparum), sequence (P46925 125-453 limits assumed): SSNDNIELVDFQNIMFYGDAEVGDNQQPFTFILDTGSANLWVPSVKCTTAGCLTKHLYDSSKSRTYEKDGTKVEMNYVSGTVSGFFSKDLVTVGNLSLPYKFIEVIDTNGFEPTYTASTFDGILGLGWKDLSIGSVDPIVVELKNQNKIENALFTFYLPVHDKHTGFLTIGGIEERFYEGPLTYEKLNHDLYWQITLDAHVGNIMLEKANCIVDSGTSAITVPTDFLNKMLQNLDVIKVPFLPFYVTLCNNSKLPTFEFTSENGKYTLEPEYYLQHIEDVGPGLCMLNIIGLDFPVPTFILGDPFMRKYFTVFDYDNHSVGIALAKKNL
T1 sequence (P46925 whole entry): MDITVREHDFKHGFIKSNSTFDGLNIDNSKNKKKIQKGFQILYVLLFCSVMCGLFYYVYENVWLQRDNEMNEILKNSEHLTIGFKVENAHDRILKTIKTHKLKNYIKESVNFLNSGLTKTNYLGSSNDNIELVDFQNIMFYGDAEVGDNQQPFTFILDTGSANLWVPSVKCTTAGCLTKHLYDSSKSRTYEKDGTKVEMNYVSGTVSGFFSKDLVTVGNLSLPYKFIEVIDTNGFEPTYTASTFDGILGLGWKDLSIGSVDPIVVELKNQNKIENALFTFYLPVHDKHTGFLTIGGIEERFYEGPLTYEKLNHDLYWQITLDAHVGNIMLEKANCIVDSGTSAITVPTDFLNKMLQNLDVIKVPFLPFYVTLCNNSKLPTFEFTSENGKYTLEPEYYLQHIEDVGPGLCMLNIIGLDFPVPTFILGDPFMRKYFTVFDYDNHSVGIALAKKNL
Cathepsin D, sequence (P07339 65-162 limits assumed): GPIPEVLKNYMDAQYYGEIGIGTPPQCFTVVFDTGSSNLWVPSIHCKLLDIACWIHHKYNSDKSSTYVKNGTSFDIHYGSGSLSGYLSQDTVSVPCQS
Cathepsin D, sequence (P07339 169-412 limits assumed): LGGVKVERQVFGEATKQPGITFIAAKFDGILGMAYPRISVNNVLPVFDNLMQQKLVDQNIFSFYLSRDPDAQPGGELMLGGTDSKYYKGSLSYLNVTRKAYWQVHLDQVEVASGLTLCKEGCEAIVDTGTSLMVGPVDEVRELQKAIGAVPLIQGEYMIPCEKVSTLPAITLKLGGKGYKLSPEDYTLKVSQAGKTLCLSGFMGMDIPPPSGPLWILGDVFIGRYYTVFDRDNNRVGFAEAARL

SMILES	IC50 [2] [nM]	IC50 [5] [nM]	Ratio IC50 [6]	inhibition [8]	inhibition [10]	IC50 [11] [nM]	inhibition [13] [%]	Activity [15] [%]	Activity [7]	other results
Cc1cccc(C)c1OCC(=O)N[C@@H](Cc1ccccc1)[C@@H](O)C[C@H](CC(C)C)NC(=O)[C@H](C(C)C)N1CCCNC1=O	5000	–	–	–	–	–	–	–	–	Ratio Ki [1]: 10; Ki [3]: 357 nM
CC(C)C[C@H](NC(=O)[C@H](C)NC(=O)C[C@H](O)[C@H](COCc1ccc(Br)cc1)NC(=O)[C@@H](NC(=O)c1ccccn1)C(C)C)C(N)=O	5000	–	–	–	–	–	–	–	–	Ki [3]: 0.5 nM
C#CCNC(=O)[C@H](Cc1ccccc1)NC(=O)C[C@H](O)[C@H](Cc1ccccc1)NC(=O)[C@@H](NC(=O)c1ccccn1)C(C)C	9200	22	10.6	inactive	Active	50	76.9	36.1	Non-toxic	–
CC(C)CC(=O)N[C@H](C(=O)N[C@H](C(=O)N[C@@H](CC(C)C)[C@@H](O)CC(=O)N[C@@H](C)C(=O)N[C@@H](CC(C)C)[C@@H](O)CC(=O)O)C(C)C)C(C)C	–	–	–	–	82.8%	–	97.8	85.2	–	–
Cc1ccc(-c2ccc(C[C@H](NC[C@H](O)[C@H](Cc3ccccc3)NC(=O)[C@@H](NC(=O)c3ccccn3)C(C)C)C(N)=O)cc2)cc1	5000	–	–	–	–	–	–	–	–	EC50 [16]: 1600 nM
CC(C)C[C@H](NC(=O)[C@H](C)NC(=O)C[C@H](O)[C@H](Cc1ccccc1)NC(=O)[C@@H](NC(=O)c1ccccn1)C(C)C)C(N)=O	5000	–	–	–	–	–	–	–	–	Ratio Ki [17]: 38; inhibition at 20 µM [18]: 54%

The next lines start with results.

IC50 [2] [nM]	IC50 [5] [nM]	Ratio IC50 [6]	inhibition [8]	inhibition [10]	IC50 [11] [nM]	inhibition [13] [%]	Activity [15] [%]	SMILES	Activity [7]	other results
–	28	3.3	Active	Active	50	76.9	–	CC(C)C[C@H](NC(=O)[C@H](CCl)NC(=O)C[C@H](O)[C@H](Cc1ccccc1)NC(=O)[C@@H](NC(=O)c1ccccn1)C(C)C)C(N)=O	Non-toxic	Activity [4]: Non-toxic; Ki [9]: 35.7 nM; Activity [12]: Non-toxic; inhibition [14]: Active
–	141	1.4	inactive	88.2%	50	76.9	88	CC(C)C[C@H](NC(=O)[C@H](CC#N)NC(=O)C[C@H](O)[C@H](Cc1ccccc1)NC(=O)[C@@H](NC(=O)c1ccccn1)C(C)C)C(N)=O	Non-toxic	–
7700	333	–	Active	Active	50	76.9	–	C#CC[C@H](NC(=O)C[C@H](O)[C@H](Cc1ccccc1)NC(=O)[C@@H](NC(=O)c1ccccn1)C(C)C)C(=O)N[C@@H](CC(C)C)C(N)=O	Non-toxic	Ki [9]: 333 nM; inhibition [14]: Active
